In ChEMBL document CHEMBL1125890, “Synthesis, calcium-channel-blocking activity, and antihypertensive activity of 4-(diarylmethyl)-1-[3-(aryloxy)propyl]piperidines and structurally related compounds” (J Med Chem, 1991):

What was measured:
Oryctolagus cuniculus = species: Oryctolagus cuniculus; assay: Calcium channel-blocking activity by determined by ability to antagonize calcium-induced contractions of isolated rabbit aortic strips; format: functional; conditions: Aorta, read-out: pA2 (converted)
Outline: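 Rabbit aortic strips were bathed in turn in CaCl2-containing buffer, CaCl2-free buffer, then depolarizing (KCl) CaCl2-free buffer. Cumulative CaCl2 addition induced contractions, recorded with force-displacement transducers. Responses were compared without and with 1–100 nM test compound. pA2 was calculated by the Van Rossum method from at least three tissues.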

Rattus norvegicus [1] = assay: Antihypertensive activity expressed as change in mean arterial blood pressure (MABP) in spontaneously hypertensive rats (SHR), at 3-6h after 30 mg/kg oral administration; format: functional, Artery
Outline: (§1)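 Adult male SHR, catheter implanted in carotid artery or abdominal aorta under anesthesia at least 24 h before dosing. Baseline pressure recorded 1-1.5 h. Compound given orally at 30 mg/kg as solution or suspension in 0.5% Tween 80/distilled H2O (v/v) or other vehicle. MABP read at 0.5, 1, 1.5, 2, 3, 4, 5 and 6 h. Average percent change from predose calculated per period. Paired one-tailed t test, p < 0.05. n = 3-6 rats unless noted.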

Rattus norvegicus [2] = assay: Antihypertensive activity expressed as change in mean arterial blood pressure (MABP) in spontaneously hypertensive rats (SHR),at 0.5-2h after 30 mg/kg oral administration; format: functional, Artery; outline: as §1

Compound | Kb (Oryctolagus cuniculus) [nM] | Change (Rattus norvegicus [1]) [%] | Change (Rattus norvegicus [2]) [%]
COc1cc(OCCCN2CCC(C(c3ccc(F)cc3)c3ccc(F)cc3)CC2)ccc1C(C)=O | 3.16 | -11 | -5
COc1cc(C#N)ccc1OCCCN1CCC(C(c2ccc(F)cc2)c2ccc(F)cc2)CC1 | 2 | -9 | -3
Nc1ccc(OCCCN2CCC(C(c3ccc(F)cc3)c3ccc(F)cc3)CC2)cc1 | 31.6 | -8 | -5
CN(CCCN1CCC(C(c2ccc(F)cc2)c2ccc(F)cc2)CC1)c1ccccc1 | 2 | -6 | -3
Fc1ccc(C(c2ccc(F)cc2)C2CCN(CCCCc3ccccc3)CC2)cc1 | 2.51 | -9 | -5
Fc1ccc(OCCCN2CCC(C(c3ccc(F)cc3)c3ccc(F)cc3)CC2)cc1 | 1.26 | -6 | -2
COC(=O)c1ccc(OCCCN2CCC(C(c3ccc(F)cc3)c3ccc(F)cc3)CC2)c(OC)c1 | 1.26 | -2 | -4
COc1cc(C(C)=O)ccc1OCCCN1CCC(C(c2ccc(C)cc2)c2ccc(C)cc2)CC1 | 15.8 | -2 | 3
Fc1ccc(C(c2ccc(F)cc2)C2CCN(CCCOc3ccc(Br)cc3)CC2)cc1 | 1.58 | -17 | -3
COc1cc(C(C)=O)ccc1OCCCN1CCC(C(NC(C)=O)(c2ccc(F)cc2)c2ccc(F)cc2)CC1 | 63.1 | -7 | -3
Fc1ccc(C(c2ccc(F)cc2)C2CCN(CCOc3cccc4ccccc34)CC2)cc1 | 12.6 | -27 | -19
O=S(=O)(CCCN1CCC(C(c2ccc(F)cc2)c2ccc(F)cc2)CC1)c1ccccc1 | 20 | 3 | 2
COc1cc(C(C)=O)ccc1OCCCN1CCC(=C(c2ccc(F)cc2)c2ccc(F)cc2)CC1 | 3.98 | -12 | -9
COc1cc(C(C)=O)ccc1OCCCCN1CCC(C(c2ccc(F)cc2)c2ccc(F)cc2)CC1 | 2.51 | -21 | -16
COc1cc(C(C)=O)ccc1OCCCN1CCC(C(O)(c2ccc(F)c(F)c2)c2ccc(F)c(F)c2)CC1 | 2.51 | -24 | -5
CCc1ccc(OCCCN2CCC(C(c3ccc(F)cc3)c3ccc(F)cc3)CC2)c(OC)c1 | 2.51 | -7 | -9
Fc1ccc(C(c2ccc(F)cc2)C2CCN(CCCSc3ccccc3)CC2)cc1 | 3.16 | -3 | -5
Fc1ccc(C(c2ccc(F)cc2)C2CCN(CCCOc3ccc4ccccc4c3)CC2)cc1 | 7.94 | -4 | -7
Fc1ccc(C(c2ccc(F)cc2)N2CCN(C/C=C/c3ccccc3)CC2)cc1 [FLUNARIZINE] | 5.01 | -1 | -1
COc1ccccc1OCCCN1CCC(C(c2ccc(F)cc2)c2ccc(F)cc2)CC1 | 2.51 | -1 | -4
Fc1ccc(C(c2ccc(F)cc2)C2CCN(CCCOc3ccccc3)CC2)cc1 | 1.58 | -2 | -1
COC(=O)C1=C(C)NC(C)=C(C(=O)OC)C1c1ccccc1[N+](=O)[O-] [NIFEDIPINE] | 0.158 | -35 | -30
COc1ccc(C(c2ccc(OC)cc2)C2CCN(CCCOc3ccc(C(C)=O)cc3OC)CC2)cc1 | 10 | 1 | 2
COc1cc(C(C)=O)ccc1OCCCN1CCC(C(c2cccc(F)c2)c2cccc(F)c2)CC1 | 3.16 | -9 | -11
COc1cc(C(C)=O)ccc1OCCN1CCC(C(c2ccc(F)cc2)c2ccc(F)cc2)CC1 | 6.31 | 0 | -4
COc1cc(C(C)=O)ccc1OCCCCCCN1CCC(C(c2ccc(F)cc2)c2ccc(F)cc2)CC1 | 6.31 | -22 | -10
COc1cc(C(C)=O)ccc1OCCCN1CCC(C(N)(c2ccc(F)cc2)c2ccc(F)cc2)CC1 | 31.6 | -10 | 1
COc1cc(C(C)=O)ccc1OCCCN1CCC(CC(C#N)(c2ccc(F)cc2)c2ccc(F)cc2)C1 (centres undefined) | 10 | -7 | 3
